Assay results as given in ChEMBL document CHEMBL1938254, “Semisynthetic neoboutomellerone derivatives as ubiquitin-proteasome pathway inhibitors” (Bioorg Med Chem, 2012).
pIC50: −log10 of the molar value. Active and inactive are the calls of the source. The calls are words filed in the database; no cut-off is given here.

Columns and labels:
DLD-1 [1] = assay: Inhibition of 20S proteasome in human DLD1 cells transfected with 4Ub-Luc gene assessed as bioluminescence induction factor at 5 uM after 8 hrs by luciferase reporter gene assay relative to epoxomicin; format: cell-based
Method in brief: (§1)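 Stably transfected DLD-1 cells expressing 4Ub-Luc reporter, cultured in MEM with 5% heat-inactivated serum. Seeded at 10⁴ cells/well and treated with compound or solvent for 8 h. Luciferase activity in lysates read by luminometer. Induction factor = signal of treated over untreated cells, normalised to epoxomicin at 10^-7 M run in parallel (set to 100). IF ≥10 counted active.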

DLD-1 [2] = assay: Inhibition of peptide-glutamyl-peptide-hydrolyzing activity of 20S proteasome in human DLD1 cells transfected with 4Ub-Luc gene using Z-Leu-Leu-Glu-AMC as substrate at 40 uM after 6 hrs by spectrofluorometric analysis; format: cell-based
Method in brief: (§2)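 Stably transfected DLD-1 4Ub-Luc cells seeded at 10⁴ cells/well, exposed to compound or solvent for 6 h, then incubated a further 30 min in reaction buffer (30 mM Tris–HCl pH 7.5, 1 mM ATP) with an activity-specific fluorogenic substrate; cellular proteasome activity read by fluorescence. Cells grown in MEM with 5% heat-inactivated serum.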

DLD-1 [3] = assay: Inhibition of chymotrypsin-like activity of 20S proteasome in human DLD1 cells transfected with 4Ub-Luc gene using Succinyl-Leu-Leu-Val-Tyr-AMC as substrate at 20 uM after 6 hrs by spectrofluorometric analysis; format: cell-based; method in brief: as §2
DLD-1 [4] = assay: Inhibition of 20S proteasome activity in human DLD1 cells transfected with 4Ub-Luc gene assessed as bioluminescence induction factor at 10 uM after 8 hrs by luciferase reporter gene assay relative to epoxomicin; format: cell-based; method in brief: as §1
DLD-1 [5] = assay: Inhibition of 20S proteasome in human DLD1 cells transfected with 4Ub-Luc gene assessed as bioluminescence induction factor at 1 uM after 8 hrs by luciferase reporter gene assay relative to epoxomicin; format: cell-based; method in brief: as §1
DLD-1 [6] = assay: Inhibition of 20S proteasome in human DLD1 cells transfected with 4Ub-Luc gene assessed as bioluminescence induction factor at 0.1 uM after 8 hrs by luciferase reporter gene assay relative to epoxomicin; format: cell-based; method in brief: as §1
[7] = Inhibition of peptide-glutamyl-peptide-hydrolyzing activity of 20S proteasome in human DLD1 cells transfected with 4Ub-Luc gene using Z-Leu-Leu-Glu-AMC as substrate after 6 hrs by spectrofluorometric analysis; format: cell-based; details: dld-1
Method in brief: (§3)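 DLD-1 4Ub-Luc cells seeded at 10⁴ cells/well, exposed to compound or solvent for 6 h, then 30 min in reaction buffer (30 mM Tris–HCl pH 7.5, 1 mM ATP). Chymotrypsin-like and PGPH activities read with specific fluorogenic substrates.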

[8] = Inhibition of chymotrypsin-like activity of 20S proteasome in human DLD1 cells transfected with 4Ub-Luc gene using Succinyl-Leu-Leu-Val-Tyr-AMC as substrate after 6 hrs by spectrofluorometric analysis; format: cell-based; details: dld-1; method in brief: as §3
[9] = Cytotoxicity against human WM266.4 cells after 72 hrs by ATPlite assay; format: functional, cell-based; details: WM 266-4, 72 h
Method in brief: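 WM-266-4 metastatic melanoma cells grown in DMEM with 10% fetal calf serum, 2 mM L-glutamine, fungizone and penicillin–streptomycin at 37 °C, 5% CO2. Seeded at 3 × 10⁴ cells/ml, left 24 h, then exposed to increasing compound concentrations for 72 h. Viability read as ATP level (ATPlite). IC50 from nonlinear sigmoidal fit with variable Hill slope; mean of two independent experiments.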

DLD-1 [10] = assay: Inhibition of 20S proteasome in human DLD1 cells transfected with 4Ub-Luc gene assessed as bioluminescence induction factor at 0.5 uM after 8 hrs by luciferase reporter gene assay relative to epoxomicin; format: cell-based; method in brief: as §1

| pIC50 [7] | pIC50 [8] | SMILES | fold change (FC) (DLD-1 [1]) | inhibition (DLD-1 [2]) | inhibition (DLD-1 [3]) | fold change (FC) (DLD-1 [4]) | fold change (FC) (DLD-1 [5]) | fold change (FC) (DLD-1 [6]) | pIC50 [9] | fold change (FC) (DLD-1 [10]) |
| --- | --- | --- | --- | --- | --- | --- | --- | --- | --- | --- |
| – | – | C[C@]12C(=O)C=CCC1=CC[C@@H]1[C@@H]2CC[C@]2(O)C(=O)O[C@@]3(C)[C@H]4C[C@]5(C)[C@@H](CO[C@@]16O[C@@]32[C@H]5C6=O)C(=O)O4 | 19 | Active | Active | – | – | – | – | – |
| 6.52 | 7.15 | CC(=O)N[C@@H](CSC(=O)[C@]1([C@@H](O)C(C)C)NC(=O)[C@H](C)[C@@H]1O)C(=O)O [LACTACYSTIN] | 106 | – | – | 93 | 72 | 6.2 | – | – |
| 7.22 | 8.22 | CC[C@H](C)[C@H](NC(=O)[C@H]([C@@H](C)CC)N(C)C(C)=O)C(=O)N[C@H](C(=O)N[C@@H](CC(C)C)C(=O)[C@@]1(C)CO1)[C@@H](C)O [EPOXOMYCIN] | – | – | – | – | 112 | 100 | 8.32 | – |
| 9.05 | 9.70 | CC(C)C[C@H](NC(=O)[C@H](Cc1ccccc1)NC(=O)c1cnccn1)B(O)O [BORTEZOMIB] | – | – | – | – | 117 | 133 | 7.46 | – |
| 4.64 | 4.80 | C=C(C(=O)[C@H](OC(C)=O)[C@@H](C)[C@H]1[C@@H](OC(C)=O)C[C@@]2(C)[C@@H]3CC[C@H]4[C@H](C)C(=O)C=C[C@@]45C[C@@]35CC[C@]12C)[C@@H](C)CO [NEOBOUTOMELLERONE] | 37 | – | – | 4.4 | 48 | – | 5.55 | 2.1 |
| 4.00 | 4.30 | C=C(C(=O)[C@H](OC(=O)CCl)[C@@H](C)[C@H]1[C@@H](OC(C)=O)C[C@@]2(C)[C@@H]3CC[C@H]4[C@H](C)C(=O)C=C[C@@]45C[C@@]35CC[C@]12C)[C@@H](C)COC(C)=O | 21 | – | – | 5 | 64 | – | 6.18 | 23 |

| SMILES | pIC50 [7] | pIC50 [8] | fold change (FC) (DLD-1 [1]) | inhibition (DLD-1 [2]) | inhibition (DLD-1 [3]) | fold change (FC) (DLD-1 [4]) | fold change (FC) (DLD-1 [5]) | fold change (FC) (DLD-1 [6]) | pIC50 [9] | fold change (FC) (DLD-1 [10]) |
| --- | --- | --- | --- | --- | --- | --- | --- | --- | --- | --- |
| C=C(C(=O)[C@H](O)[C@@H](C)[C@H]1[C@@H](OC(C)=O)C[C@@]2(C)[C@@H]3CC[C@H]4[C@H](C)C(=O)C=C[C@@]45C[C@@]35CC[C@]12C)[C@@H](C)CO | 4.29 | 4.38 | 28 | – | – | 2.9 | 45 | – | 5.80 | 1.4 |
